According to ChEMBL document CHEMBL1131094, “Classical/nonclassical hybrid cannabinoids: southern aliphatic chain-functionalized C-6beta methyl, ethyl, and propyl analogues” (J Med Chem, 1998):

Columns and labels:
Cannabinoid receptor 1 = Cannabinoid receptor 1 (Rattus norvegicus, UniProt P20272); assay: Binding affinity to Cannabinoid receptor 1 from rat forebrain synaptosomal membranes was measured using [3H]CP-55940 as radioligand
Method in brief: (§1)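 Filtration displacement assay: 40 µg membrane protein (rat forebrain synaptosomes for CB1, mouse spleen for CB2) incubated 1 h at 30 °C with 0.76 nM [3H]CP-55,940 and varied test concentrations. Nonspecific binding defined by 100 nM unlabeled CP-55,940. Specific binding normalized 0–100%, IC50 fitted with a four-variable equation (max 100, min 0), mean of ≥3 experiments in duplicate, then converted to Ki.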

Cannabinoid receptor 2 = Cannabinoid receptor 2 (Mus musculus, UniProt P47936); assay: Binding affinity to Cannabinoid receptor 2 from mouse spleen was measured using [3H]CP-55940 as radioligand; format: tissue-based; method in brief: as §1
Sequence of Cannabinoid receptor 2 (P47936 whole entry): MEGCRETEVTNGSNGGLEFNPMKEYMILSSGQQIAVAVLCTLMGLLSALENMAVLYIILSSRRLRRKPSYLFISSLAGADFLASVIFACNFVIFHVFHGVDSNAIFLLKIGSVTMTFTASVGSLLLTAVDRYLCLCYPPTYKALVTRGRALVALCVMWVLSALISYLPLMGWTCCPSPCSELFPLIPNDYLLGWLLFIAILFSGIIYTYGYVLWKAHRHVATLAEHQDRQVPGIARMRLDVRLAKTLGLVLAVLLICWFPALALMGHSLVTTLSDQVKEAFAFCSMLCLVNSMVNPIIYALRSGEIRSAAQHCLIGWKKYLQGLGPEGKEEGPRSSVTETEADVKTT

Sequence of Cannabinoid receptor 1 (P20272 whole entry): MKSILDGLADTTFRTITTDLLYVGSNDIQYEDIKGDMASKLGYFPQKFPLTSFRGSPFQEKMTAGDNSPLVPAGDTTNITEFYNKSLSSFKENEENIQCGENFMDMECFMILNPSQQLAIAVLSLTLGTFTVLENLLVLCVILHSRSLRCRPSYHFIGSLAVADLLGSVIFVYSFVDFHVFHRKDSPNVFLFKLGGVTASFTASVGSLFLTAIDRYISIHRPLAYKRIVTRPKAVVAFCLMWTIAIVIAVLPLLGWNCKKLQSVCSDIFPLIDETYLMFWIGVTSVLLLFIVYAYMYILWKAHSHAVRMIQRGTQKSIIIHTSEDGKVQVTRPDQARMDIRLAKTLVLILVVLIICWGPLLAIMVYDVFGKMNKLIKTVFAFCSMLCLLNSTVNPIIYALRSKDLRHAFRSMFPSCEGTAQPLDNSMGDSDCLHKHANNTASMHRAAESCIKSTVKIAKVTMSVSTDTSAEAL

Structure (SMILES): CCCCCCC(C)(C)c1cc(O)c2c(c1)O[C@@](C)(CCO)[C@@H]1CC[C@@H](CO)C[C@@H]21
- Ki (Cannabinoid receptor 1): 2.8 nM
- Ki (Cannabinoid receptor 2): 2.3 nM

Structure (SMILES): CCCCCCC(C)(C)c1cc(O)c2c(c1)O[C@@](C)(CC)[C@@H]1CC[C@@H](CO)C[C@@H]21
- Ki (Cannabinoid receptor 1): 11.1 nM
- Ki (Cannabinoid receptor 2): 21.5 nM

Structure (SMILES): CCCCCCC(C)(C)c1cc(O)c2c(c1)OC(C)(C)[C@@H]1CC[C@@H](CO)C[C@@H]21
- Ki (Cannabinoid receptor 1): 2.3 nM
- Ki (Cannabinoid receptor 2): 2.3 nM

Structure (SMILES): CCCCCCC(C)(C)c1cc(O)c2c(c1)O[C@@](C)(CCI)[C@@H]1CC[C@@H](CO)C[C@@H]21
- Ki (Cannabinoid receptor 1): 40.7 nM
- Ki (Cannabinoid receptor 2): 9.7 nM

Structure (SMILES): CCCCCCC(C)(C)c1cc(O)c2c(c1)O[C@@](C)(CO)[C@@H]1CC[C@@H](CO)C[C@@H]21
- Ki (Cannabinoid receptor 1): 1.9 nM
- Ki (Cannabinoid receptor 2): 1.4 nM

Structure (SMILES): CCCCCCC(C)(C)c1cc(O)c2c(c1)O[C@@](C)(CCC)[C@@H]1CC[C@@H](CO)C[C@@H]21
- Ki (Cannabinoid receptor 1): 14.4 nM
- Ki (Cannabinoid receptor 2): 38.9 nM

Structure (SMILES): CCCCCCC(C)(C)c1cc(O)c2c(c1)O[C@@](C)(CCCI)[C@@H]1CC[C@@H](CO)C[C@@H]21
- Ki (Cannabinoid receptor 1): 2.2 nM
- Ki (Cannabinoid receptor 2): 4.3 nM

Structure (SMILES): CCCCCCC(C)(C)c1cc(O)c2c(c1)O[C@@](C)(CCCO)[C@@H]1CC[C@@H](CO)C[C@@H]21
- Ki (Cannabinoid receptor 1): 2.2 nM
- Ki (Cannabinoid receptor 2): 3.4 nM
